RBBP9 inh: inhibitors of human serine hydrolase RBBP9 | recombinant RBBP9, FP-Rh probe fluorescence polarization | O75884 | inhibition, % at 7.94 µM | 220,000 compounds, 0.2% hits;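 active means inhibition above the campaign mean of all tested compounds plus 3 SD, cut at about 14% in these data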
Target sequence (O75884 whole entry, looked up): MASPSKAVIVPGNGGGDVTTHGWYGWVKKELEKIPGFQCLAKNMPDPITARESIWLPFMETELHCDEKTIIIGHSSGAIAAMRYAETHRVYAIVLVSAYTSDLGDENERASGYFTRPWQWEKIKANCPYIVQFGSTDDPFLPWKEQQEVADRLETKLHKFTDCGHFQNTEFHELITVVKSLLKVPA
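Measured by – fluorescence polarization · Test system – RBBP9 protein · Input – 2.5 µM RBBP9 dispensing solution, before mixing · Measure – percent inhibition from mP, scaled between DMSO and no-protein wells · Benchmarks – DMSO-treated enzyme wells and wells lacking RBBP9 · Times – preincubation 30 min plus labeling 45 min at 25 °C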
EP2 mod: modulates human prostaglandin E2 receptor EP2 signaling; EP2-expressing cells, cAMP HTRF FRET, PGE2 co-stimulation; induction, % at 25 µM; 260,000 compounds, 0.83% hits;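 active means compounds whose cAMP rise, as percent of the full-agonist control response, exceeds 60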;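 further: rat C6 glioma line stably carrying human EP2 under a CMV promoter; the protocol text gives 20 µM as final concentration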
Target sequence (P43116 whole entry, looked up): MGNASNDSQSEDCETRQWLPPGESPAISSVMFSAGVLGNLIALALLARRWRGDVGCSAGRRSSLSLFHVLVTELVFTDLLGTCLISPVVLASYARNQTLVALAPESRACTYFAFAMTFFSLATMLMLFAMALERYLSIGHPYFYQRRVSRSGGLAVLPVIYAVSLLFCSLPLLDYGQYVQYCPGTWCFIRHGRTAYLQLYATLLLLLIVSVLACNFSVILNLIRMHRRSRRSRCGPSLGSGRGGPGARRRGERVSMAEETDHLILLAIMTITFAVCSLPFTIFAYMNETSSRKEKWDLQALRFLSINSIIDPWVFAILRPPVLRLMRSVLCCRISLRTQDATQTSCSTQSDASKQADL
ABCB1 block: blocks JC-1 efflux by human ABCB1 transporter | AID 1326 | CCRF-Adr cells, flow cytometry | inhibition, % at 6.6 µM | 190,000 compounds, 0.067% hits | P08183; in the data active means inhibition above about 40%;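 further: higher value means more JC-1 retained so stronger ABCB1 efflux block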
PGE2 EP2 inh: EP2 receptor (human) inhibition. P43116. C6 glioma cells expressing human EP2, cAMP TR-FRET; cells stimulated with saturating PGE2. inhibition, % at 25 µM. 260,000 compounds, 0.52% hits. AID 1422;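 active means percent inhibition above 40 after rounding to a whole number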;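 further: rat C6 glioma host cells with rolipram phosphodiesterase inhibitor present; the protocol text gives 20 µM as final concentration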
ABCG2 block: inhibitors of human ABCG2 transporter, ABCB1 counter-screen; 190,000 compounds, 0.1% hits; AID 1325; inhibition, % at 6.6 µM; Q9UNQ0; IgMXP3 cells, JC-1 efflux, flow cytometry;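 active means inhibition above 80%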
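Test system: IgMXP3 (ABCG2) plus far-red-tagged CCRF-Adr (ABCB1) cells / Amount: 3 million cells/mL in well / Reagent: JC-1 transporter substrate / Timing: 10 min compound exposure, 25 °C / Signal: flow cytometry, 530 nm JC-1 signal / Read-out: percent efflux inhibition, scaled nicardipine 100% to DMSO 0% / Benchmarks: nicardipine as high control, DMSO as low control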
Numbers stand for hits; - = inactive; . = not tested or not shown; ! = not confirmed by another sample. A selection: hits, their analogues and other compounds. The true share with any hit is near 1.5%.

SMILES	RBBP9 inh	EP2 mod	ABCB1 block	PGE2 EP2 inh	ABCG2 block
CC1(C)N=C(N)N=C(N)N1c1cccc(OCc2cccc(N)c2)c1	.	-	.	54	.
Cc1nn(N)c(C)c1[N+](=O)[O-]	.	-	.	-	.
CC(C)c1nc2ccc(Br)cn2c1NC1CCCC1	-	65	-	-	-
c1ccc(-c2cc(-c3nnc(-c4ccncc4)o3)c3ccccc3n2)cc1	.	80	.	-	.
Cc1cc(N/N=C/c2ccc(O)cc2O)nc(-c2ccccc2O)n1	-	-	-	80	-
CCc1nnc(NC(=O)CSc2nc3sc(C)c(C)c3c(=O)n2CCc2ccccc2)s1	.	-	.	-	.
CC1CCC/C(=C\Nc2ccc(O)cc2)C1=O (configuration not stated)	14	-	-	-	-
COc1cc2c(cc1CN1CCc3c(nc(N4CC(C)OC(C)C4)[nH]c3=O)C1)OCO2 (configuration not stated)	.	-	.	.	.
Cc1cccc(-c2nnc(SCC(=O)NCc3ccc4c(c3)OCO4)o2)c1	.	-	.	-	.
COc1ccc(C(=O)Nc2ccc(N3CCN(C(=O)C(C)C)CC3)cc2)cc1Cl	.	-	.	-	.
Cn1c(NN)nc2c(c1=O)C1(CCCC1)Cc1ccccc1-2	.	-	.	-	.
COc1ccc(-n2c(=O)c3c(C)c(C)sc3n(Cc3cccc(F)c3)c2=O)c(OC)c1	-	61	-	-	-
CCN1CCc2c(sc(NC(=O)Nc3ccc(Cl)c(Cl)c3)c2C(N)=O)C1	-	-	-	-	136
COc1cccc(-n2c(SCC(=O)N3CCOCC3)nnc2-c2ccoc2C)c1	.	-	.	-	.
Cc1ccc2cc3c(N)c(C(=O)N4CCCCCC4)sc3nc2c1C	.	-	.	-	.
COc1ccc(CN2CCc3nc(N4CCC(C)CC4)[nH]c(=O)c3C2)cc1CO	.	-	.	-	.
CNC(=S)Nc1cccc([N+](=O)[O-])c1	-	-	-	-	-
Cc1ccc2[nH]c3c(c2c1)CCC3=O	-	-	-	42	-
COc1cccc(N2C(=O)NC(=O)/C(=C\c3cn(CC(=O)NCc4ccco4)c4ccccc34)C2=O)c1	.	-	.	-	.
CC1CCCCC1NC(=O)Cn1ncc2cccn2c1=O (configuration not stated)	.	-	.	-	.
O=C(CC1OCC2CCCN2C1=O)Nc1ccccc1 (configuration not stated)	.	-	.	-	.
COCCNC(=O)c1cc2c(=O)n3ccccc3nc2n(Cc2ccc(C)cc2)c1=N	.	-	.	-	.
CCc1cc2ccccc2nc1SCC(=O)Nc1ccccc1Cl	.	69	.	-	.
CC1(C)CC(Nc2ccc(Nc3ccccc3)cc2)CC(C)(C)N1	-	-	.	60!	.
CCOC(=O)C1CCCN(C(=O)Cn2sc3nc(C)cc(C)c3c2=O)C1 (configuration not stated)	-	-	-	115	-
SMILES	RBBP9 inh	EP2 mod	ABCB1 block	PGE2 EP2 inh	ABCG2 block
Nc1c(C(=O)c2ccc(Br)cc2)oc2ccccc12	-	-	-	-	-
Cc1ccc(-n2nc3c(c2NC(=O)C(C)(C)C)CSC3)c(C)c1	-	-	-	-	-
CCc1ccccc1NC(=S)N(Cc1ccco1)Cc1cc2cc(C)ccc2[nH]c1=O	.	87	.	-	.
CCC(c1nnnn1C1CCCC1)N(Cc1ccco1)Cc1cc2cccc(C)c2[nH]c1=O (configuration not stated)	.	64	.	-	.
COc1ccc(-c2cc3nccc(C4CCN(C(=O)OC(C)(C)C)CC4)n3n2)cc1OC	.	80	.	.	.
CC(C)NC[C@H](O)c1ccc(O)c(O)c1	.	76!	.	-	.
O=C1C2[C@@H](c3ccccc3)N[C@@H](c3ccccc3)C1[C@@H](c1ccccc1)N[C@H]2c1ccccc1	.	-	.	47	.
CC(=O)C1=C(C)NC(SCSc2ccccc2)=C(C#N)C1c1cccnc1 (configuration not stated)	-	-	-	-	-
COc1cccc(CNC(=O)Cn2nc(C)n3c(cc4sccc43)c2=O)c1	.	-	.	.	.
Cn1c(N)nc2c(nc(OCc3ccccc3)n2[C@H]2O[C@H](CO)[C@@H](O)[C@@H]2O)c1=O	.	-	.	57	.
CCOC(=O)CSc1nnc2c3ccccc3nc(Cc3ccccc3)n12	.	65	.	-	.
CC(C)Sc1nc(N2CCCC2)c2c(c1C#N)CC(C)(C)OC2	-	63	-	-	-
CCc1cc2ccc(OC)cc2nc1SCC(=O)Nc1c(C)cccc1C	.	64	.	-	.
O=C(CSc1nnc(-c2ccco2)n1Cc1ccccc1)N1CCCCC1	.	-	.	-	.
COc1ccc(CN(Cc2cc3cc(C)ccc3[nH]c2=O)C(=O)NC2CCCCC2)cc1	.	-	.	-	.
O=C(Nc1ccc(F)cc1)N(Cc1nc2ccccc2c(=O)[nH]1)Cc1cccs1	.	-	.	-	.
O=C1c2ccccc2N[C@H](c2cc(Cl)cc(Cl)c2O)N1CCc1ccccn1	.	-	.	55	.
CCOC(=O)Cn1nnc2c(sc3nc4c(c(-c5ccc(Cl)cc5)c32)CCC4)c1=O	-	-	-	-	-
Cc1cc(N/N=C\c2ccccc2)nc(-c2ccccc2O)n1	-	-	.	-	.
Cc1onc(-c2ccccc2Cl)c1C(=O)OCc1cnc(Cl)s1	-	64	-	-	-
CN(C)C/C=C(/c1ccc(Br)cc1)c1cccnc1	.	-	.	43!	.
CCOC(=O)c1cc2sc(C)cc2n1C(C)C	.	-	.	-	.
CCC(C)(C)n1nnnc1C(C(C)C)N(Cc1ccco1)Cc1cc2cc3c(cc2[nH]c1=O)OCO3 (configuration not stated)	-	-	-	-	-
CCc1nn(CC(=O)NCCc2ccccc2)c(=O)c2cc3oc(C)cc3n12	.	-	.	-	.
O=C1C2C3C=CC(C3)C2C(=O)N1c1nc2ccccc2s1 (configuration not stated)	-	-	-	-	-
SMILES	RBBP9 inh	EP2 mod	ABCB1 block	PGE2 EP2 inh	ABCG2 block
CC1CCN(c2nnc(-c3ccccc3)c3ccccc23)CC1	-	65	-	-	-
COc1ccc(C(=O)N2CCCC(c3ccnc4cc(C)nn34)C2)cc1OC (configuration not stated)	.	-	.	.	.
CCCc1c(-c2ccc(O)cc2)nn(-c2ccc(O)cc2)c1-c1ccc(O)cc1	.	-	.	100	.
CCOc1ccc2[nH]c(=O)c(CN(Cc3cccs3)C(=O)Nc3ccccc3)cc2c1	.	-	.	-	.
O=C(N/N=C/c1ccccc1)NC1CCCCC1	-	64	-	-	-
N#Cc1cc2cc3c(cc2nc1SCC(=O)Nc1cccc2ccccc12)OCCO3	.	-	.	-	.
CCc1ccc2[nH]c(=O)c(C(c3nnnn3C(C)(C)C)N(Cc3ccco3)CC3CCCO3)cc2c1 (configuration not stated)	.	66	.	-	.
CN1CCN(CCCN2c3ccccc3Sc3ccc(C(F)(F)F)cc32)CC1	-	-	-	41!	-
CCOC(=O)c1c(NC(C)=O)sc2c1CC(C)CC2 (configuration not stated)	.	80	.	-	.
O=C(CN1CCCC(O)C1)N1c2ccccc2Sc2ccc(C(F)(F)F)cc21 (configuration not stated)	-	-	-	-	-
CCOC(=O)c1c(NC(=O)CC2SC(N)=NC2=O)sc2c1CCC(C)C2 (configuration not stated)	-	68!	-	-	-

From PubChem
